# Laboratory results from PubChem BioAssay.
# Activity calls are given as the source filed them.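 Rule for the calls, unless noted: active = visually confirmed hit in the image check and inhibition above 20%; inconclusive = visually confirmed hit but inhibition not above 20%; inactive = no visual hit in the image check.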
# Columns and labels:
# [1] = inhibitors of TNFa-induced NFkB p65 translocation, primary screen, imaging, HUVEC, MLSMR starter and 10KST1 sets (AID 438;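 active = inhibition above 20% together with a positive visual image hit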;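 note: compound added about 3h40 before a 20 min TNFalpha stimulation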;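 for inhibition: signal is the nuclear over cytoplasmic p65 intensity ratio per well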); conditions: HUVEC TNFa-induced p65 nuclear translocation; cell count: measured here: nuclei count (cytotoxicity indicator), at 2.08 µM; inhibition: at 2 µM, stronger effect = higher value, 0% TNFa-plus-vehicle, 100% no-TNFa wells
# [2] = endothelial E-selectin expression blockers – imaging, HUVEC, immunofluorescence, MLSMR starter and 10KST1 sets, primary screen (AID 487); conditions: HUVEC TNFalpha-induced E-selectin immunofluorescence imaging, at 2 µM; inhibition: stronger effect = higher value; nuclei count: measured here: cell number, toxicity;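 for inhibition: signal is fraction of cell area covered by stained E-selectin grains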;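 for nuclei count: 100% = median nuclei count of all wells on the same plate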
# [3] = Primary imaging screen for DUSP6 inhibitors that restore phospho-Erk in transfected HeLa cells, chemical complementation (AID 609;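 active = compounds giving at least 50% inhibition in the cell-based MKP-3 phosphatase rescue imaging test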;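 for inhibition: phospho-Erk level distribution per well compared with pooled transfected vehicle control wells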); conditions: HeLa MKP-3 transfected, phospho-Erk imaging KS statistic, at 10 µM, cells stimulated with TPA for 15 min
# [4] = molecular target: Dual specificity protein phosphatase 6 (Homo sapiens) (UniProt Q16828); assay: as above; conditions: HeLa MKP-3 transfected, phospho-Erk imaging KS statistic; at 10 µM; stronger effect = higher value; cells stimulated with TPA for 15 min
# Sequence of Dual specificity protein phosphatase 6 (Homo sapiens) (Q16828 whole entry, looked up): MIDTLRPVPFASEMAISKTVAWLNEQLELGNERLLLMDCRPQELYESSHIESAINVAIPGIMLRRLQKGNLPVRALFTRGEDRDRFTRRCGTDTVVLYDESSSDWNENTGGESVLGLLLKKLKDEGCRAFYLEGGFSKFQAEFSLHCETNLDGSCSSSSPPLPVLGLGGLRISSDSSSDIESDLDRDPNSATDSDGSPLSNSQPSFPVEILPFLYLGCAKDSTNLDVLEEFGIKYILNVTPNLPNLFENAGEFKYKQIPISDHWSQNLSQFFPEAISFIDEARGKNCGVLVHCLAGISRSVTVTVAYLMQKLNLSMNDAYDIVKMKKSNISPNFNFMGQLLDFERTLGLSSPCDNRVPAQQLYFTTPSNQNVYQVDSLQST
# [5] = molecular target: Voltage-gated potassium channel subunit beta-2 (Rattus norvegicus) (UniProt P62483); assay: inhibitors of rat Kvbeta2 reductase activity – biochemical, NADPH fluorescence, primary screen (AID 622;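 active = fluorescence slope higher than the sample average by over 3 SD, cut at about -0.22 in these data, passing the limit was not always enough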;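 note: slope of raw intensity against log time taken from 70 to 1610 s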); conditions: recombinant KvBeta, 4-cyanobenzaldehyde reduction, at 10 µM, stronger effect = higher value
# Sequence of Voltage-gated potassium channel subunit beta-2 (Rattus norvegicus) (P62483 whole entry, looked up): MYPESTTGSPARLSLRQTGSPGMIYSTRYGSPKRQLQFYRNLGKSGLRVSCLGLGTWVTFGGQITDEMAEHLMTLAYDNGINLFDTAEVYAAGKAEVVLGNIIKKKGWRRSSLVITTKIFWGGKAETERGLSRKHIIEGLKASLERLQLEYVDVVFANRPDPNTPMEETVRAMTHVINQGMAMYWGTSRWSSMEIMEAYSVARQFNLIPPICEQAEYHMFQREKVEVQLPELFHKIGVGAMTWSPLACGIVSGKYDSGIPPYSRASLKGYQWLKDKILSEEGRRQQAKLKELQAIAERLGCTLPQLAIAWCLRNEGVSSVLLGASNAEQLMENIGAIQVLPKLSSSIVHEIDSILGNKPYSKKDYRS
# [6] = molecular target: Voltage-gated potassium channel subunit beta-2 (Rattus norvegicus) (UniProt P62483); assay: enhancers of rat Kvbeta2 NADPH turnover – biochemical, NADPH fluorescence, primary screen (AID 623;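 active = NADPH fluorescence slope more negative than the mean of all samples by about 3 SD, 99.7% confidence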;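 note: fluorescence intensity change per second fitted from 20 to 320 s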); conditions: Recombinant KvBeta, NADPH fluorescence decrease slope, 10 min; at 10 µM; stronger effect = lower value
# [7] = molecular target: Muscarinic acetylcholine receptor M4 (Homo sapiens) (UniProt P08173); assay: M4-linked GIRK flux change, two-sided – cell-based, HEK293 M4/GIRK, thallium flux, BTC-AM, M4 allosteric agonist project, primary screen (AID 625;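 active = fluorescence slope after compound addition differing from the mean of all tested samples at 99.7% confidence, mostly higher but some lower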;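 note: thallium influx through GIRK channels coupled to M4 in HEK293 cells with BTC-AM dye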); conditions: at 10 µM, actives lie on both sides
# Sequence of Muscarinic acetylcholine receptor M4 (Homo sapiens) (P08173 whole entry, looked up): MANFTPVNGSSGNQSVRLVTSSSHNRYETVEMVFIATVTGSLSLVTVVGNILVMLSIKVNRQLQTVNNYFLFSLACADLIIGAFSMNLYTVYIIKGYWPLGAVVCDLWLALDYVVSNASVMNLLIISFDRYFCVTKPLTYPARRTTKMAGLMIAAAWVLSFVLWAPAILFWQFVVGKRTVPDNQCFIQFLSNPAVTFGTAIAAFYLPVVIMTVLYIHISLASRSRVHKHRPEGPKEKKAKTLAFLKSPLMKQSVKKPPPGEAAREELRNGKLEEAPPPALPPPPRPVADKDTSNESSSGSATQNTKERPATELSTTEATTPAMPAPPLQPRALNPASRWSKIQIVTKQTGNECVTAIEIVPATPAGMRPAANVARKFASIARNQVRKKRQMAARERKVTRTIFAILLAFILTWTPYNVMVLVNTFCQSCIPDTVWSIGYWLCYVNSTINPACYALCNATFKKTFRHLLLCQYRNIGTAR
# Outline: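 System: HEK293 cells with M4 receptor and GIRK channels | Incubation: Cells overnight at 37 °C, BTC-AM loading 1 h, reads 2 min total | Technique: Kinetic BTC-AM fluorescence sampled at 1 Hz, 10 s pre-addition baseline | Measure: Post-addition slope, 15–24 s, of baseline-normalized fluorescence | Control set: Carbachol positive, DMSO negative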
# [8] = inhibitors of larval lipid processing in zebrafish, primary screen, whole organism, PED6 fluorescence, gall bladder and intestine (AID 686;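 active = a full or partial loss of lipid-probe fluorescence in the fish gall bladder, intestine or both, judged by eye; inactive = no fluorescence loss, or compound toxic to the fish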;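 note: larvae 5 to 7 days old with five fish per well; signal comes from phospholipase A2 cleavage of quenched PED6 carried via bile; overnight exposure to compound and PED6 before scoring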); conditions: Zebrafish larvae PED6 lipid processing, fluorescence scoring; screened at 20 µM (by protocol)
# Outline: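 Test system – live zebrafish larvae aged 5-7 days, whole organism · Buffer or medium – E3 fish medium · Reagent – quenched phospholipase substrate PED6, 100 nM final, ingested by larvae · Doses – 20 µM single dose · Incubation – overnight compound and PED6 incubation · Technique – visual fluorescence microscopy scoring of gall bladder, gut · Read-out basis – visual per-well fluorescence inhibition score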
# [9] = loss of swimming-algae plug formation – whole organism, Chlamydomonas reinhardtii, WT vs cilia-less mutant, absorbance, 96-well, primary screen (AID 463189;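 active = inhibition at or above 50% relative to wild type and mutant plate controls; inactive = inhibition below 50%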;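 note: 0% = wild type cc124 cells in DMSO and 100% = ciliumless bld1 mutant cells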); conditions: Chlamydomonas reinhardtii gravitaxis, OD600 absorbance, 2 days; at 10 µM; stronger effect = higher value
# [10] = measured here: cell density z-score
# [11] = measured here: nuclear c-Myc green intensity z-score
# [12] = measured here: nuclear pErk red intensity z-score, stronger effect = higher value
SMILES,cell count [1],inhibition [1],inhibition [2],nuclei count [2],"z-score [3, 10]","z-score [3, 11]","z-score [3, 12]",inhibition [4],fluorescence slope [5],NADPH fluorescence slope [6],fluorescence slope [7],outcome [8],inhibition [9]
O=C(Nc1ncccc1Cl)c1cccc(F)c1,527,0.8% (inactive),19.5% (inactive),88.6%,-1.41,0.161,-0.3,3.42% (inactive),-0.419 (inactive),1.2e-05 (inactive),0.0047 (inactive),inactive,34.1% (inactive)
O=C(O)CCc1nn2cc(-c3ccccc3)nc2[nH]c1=O,580,3% (inactive),-147% (inactive),170%,0.555,-0.659,-0.476,-7.93% (inactive),-0.00517 (active),2.1e-06 (inactive),0.00553 (inactive),inactive,-5.8% (inactive)
CC1(C)Cc2c(C#N)c(N3CCOCC3)nc(Cc3ccccc3)c2CO1,582,-0.5% (inactive),-122% (inactive),132%,-0.332,-0.948,-0.693,-3.95% (inactive),-0.445 (inactive),-5.6e-05 (inactive),0.00448 (inactive),inactive,17.6% (inactive)
O=C1C(=O)N(Cc2cccnc2)C(c2ccccn2)/C1=C(/O)c1ccc(F)cc1 (stereo unspecified),327,-1.1% (inactive),-58.9% (inactive),98%,1.24,1.4,-0.331,-0.624% (inactive),-0.462 (inactive),-3.7e-05 (inactive),0.00549 (inactive),inactive,-9.85% (inactive)
COc1ccccc1NC(=O)CSc1nnc(-c2ccc(NC(C)=O)cc2)n1C,661,-6% (inactive),-36.2% (inactive),198%,-0.0402,-0.306,0.506,12.8% (inactive),-0.46 (inactive),-0.000106 (inactive),0.00538 (inactive),inactive,-1.17% (inactive)
O=C(CN1C(=O)c2ccccc2C1=O)OCN1C(=O)c2ccccc2C1=O,494,-4.5% (inactive),-52.7% (inactive),125%,0.289,0.0514,-0.238,3.97% (inactive),-0.348 (inactive),-2.7e-06 (inactive),0.00658 (inactive),inactive,-6.56% (inactive)
CC1(C)Cc2c(c(-c3ccccc3Cl)[nH]c(=O)c2C#N)CO1,591,5.7% (inactive),-106% (inactive),134%,0.999,-0.743,0.0604,11.9% (inactive),-0.384 (inactive),-2.7e-05 (inactive),0.00508 (inactive),inactive,20.5% (inactive)
Cc1cccn2c(=O)c3cc(C(=O)NCc4cccnc4)c(=N)n(C)c3nc12,734,7.8% (inactive),-3.9% (inactive),154%,-0.252,0.503,1.16,7.83% (inactive),-0.403 (inactive),-4.4e-05 (inactive),0.00535 (inactive),inactive,2.07% (inactive)
COC(=O)c1ccc(C2/C(=C(\O)c3cccc(OC)c3)C(=O)C(=O)N2CCCN2CCOCC2)cc1 (stereo unspecified),620,-10.1% (inactive),-57.4% (inactive),150%,0.836,-1.51,-1.62,20.2% (inactive),-0.507 (inactive),-2e-05 (inactive),0.00584 (inactive),inactive,14.7% (inactive)
CCCSc1nc(O)c(C2OC(=O)c3c2ccc(OC)c3OC)c(=O)n1C (stereo unspecified),560,-1.3% (inactive),29.6% (inactive),143%,0.566,-0.178,0.157,7.93% (inactive),-0.415 (inactive),-3.7e-05 (inactive),0.00648 (inactive),inactive,12.4% (inactive)
CC(=O)Oc1ccc2c(C)cc(=O)[nH]c2c1,666,-2% (inactive),-13% (inactive),99.4%,-0.72,0.616,0.878,5.95% (inactive),-0.502 (inactive),-0.000195 (active),0.00681 (inactive),inactive,22.8% (inactive)
CC1(C)C2CCC1(C)C(OC(=O)CC(=O)O)C2 (stereo unspecified),566,-2% (inactive),-63.5% (inactive),143%,0.899,-0.605,0.67,1.98% (inactive),-0.382 (inactive),-4.1e-05 (inactive),0.00679 (inactive),inactive,5.19% (inactive)
Cc1ccc(-n2ncc3c(NCCCN4CCCC4=O)ncnc32)c(C)c1,563,-12.5% (inactive),-40.1% (inactive),134%,0.612,-0.125,-2.3,13.4% (inactive),-0.358 (inactive),1.3e-05 (inactive),0.00773 (inactive),inactive,0.102% (inactive)
CCOC(=O)C1CCN(c2ncnc3c2cnn3-c2ccc(OC)cc2)CC1,680,-2.1% (inactive),-138% (inactive),191%,0.032,-0.586,0.421,13.4% (inactive),-0.405 (inactive),-3.9e-05 (inactive),0.00612 (inactive),inactive,-3.46% (inactive)
Cc1cc(NC(CC(C)C)C(=O)O)nc(Cc2ccccc2)n1 (stereo unspecified),372,-2.8% (inactive),-117% (inactive),188%,-0.0865,-1.02,0.665,5.42% (inactive),-0.47 (inactive),-0.000155 (inactive),0.00469 (inactive),inactive,0.592% (inactive)
CC(O)(C#CCN1CCOCC1)c1ccccc1 (stereo unspecified),634,1.5% (inactive),-34.4% (inactive),149%,0.104,0.285,0.53,-5.81% (inactive),-0.455 (inactive),-5.1e-05 (inactive),0.00484 (inactive),inactive,17.4% (inactive)
COc1ccc(-n2ncc3c(NCCCn4ccnc4)ncnc32)cc1,614,-4% (inactive),0.9% (inactive),170%,-0.682,1.35,-0.266,3.42% (inactive),-0.394 (inactive),-5.9e-06 (inactive),0.00474 (inactive),inactive,1.19% (inactive)
CC12CN3CC(=O)N4CC5(C)CN(CC(C)(C4)C5=O)C(=O)CN(C1)CC(C)(C3)C2=O,523,-11.2% (inactive),-128% (inactive),144%,0.984,-0.638,-0.379,1.42% (inactive),-0.485 (inactive),-0.000104 (inactive),0.00461 (inactive),inactive,6.7% (inactive)
CC(C)c1ccc(O)c(N)c1,660,-20.9% (inactive),-16.4% (inactive),180%,1.39,-1.5,0.0534,22.1% (inactive),-0.527 (inactive),-1.2e-05 (inactive),0.00607 (inactive),inactive,11.1% (inactive)
CCOC(=O)c1c(C)oc2ccc(OCC(=O)C(C)(C)C)cc12,668,-6% (inactive),-24.4% (inactive),124%,0.82,-1.27,0.55,20.2% (inactive),-0.435 (inactive),-5.9e-05 (inactive),0.00509 (inactive),inactive,-8.35% (inactive)
COc1cccc(C2C(C(=O)c3sc(C)nc3C)=C(O)C(=O)N2CCN2CCOCC2)c1OC (stereo unspecified),403,-3.3% (inactive),-65.8% (inactive),140%,-0.517,0.521,0.668,18.2% (inactive),-0.47 (inactive),-0.000114 (inactive),0.00521 (inactive),inactive,4.67% (inactive)
CCCC(=O)Nc1nn(CCC)c2nc3ccccc3cc12,632,-8.1% (inactive),7.7% (inactive),142%,-0.342,-1.58,0.919,2.71% (inactive),-0.481 (inactive),-6.7e-05 (inactive),0.00673 (inactive),inactive,6.78% (inactive)
CCN(CC)CCN1C(=O)C(O)=C(C(C)=O)C1c1ccc(OC)c(OC)c1 (stereo unspecified),466,0.4% (inactive),-202% (inactive),182%,0.172,-0.258,1.22,-5.62% (inactive),-0.445 (inactive),-4.1e-05 (inactive),0.00464 (inactive),inactive,2.41% (inactive)
Cc1cc(NCCNC2=CC(=O)CCC2)nc2ccccc12,473,-10.2% (inactive),-41.3% (inactive),148%,-0.963,1.28,-0.176,-3.97% (inactive),-0.431 (inactive),-4.6e-05 (inactive),0.0072 (inactive),inactive,-12.8% (inactive)
COc1cccc(C(=O)OC2CCCN(C)C2)c1 (stereo unspecified),524,1.2% (inactive),-39.2% (inactive),141%,0.452,1.21,0.0712,9.42% (inactive),-0.457 (inactive),-8.4e-05 (inactive),0.00427 (inactive),inactive,0.435% (inactive)
O=C1C(=O)N(Cc2cccnc2)C(c2ccccn2)/C1=C(/O)c1ccccc1 (stereo unspecified),620,-5.9% (inactive),-74.4% (inactive),158%,-0.531,0.731,-0.436,-8.95% (inactive),-0.503 (inactive),-6.6e-05 (inactive),0.00562 (inactive),inactive,6.67% (inactive)
CCCCCNC(=O)C(C#N)c1nc2ccccc2nc1N1CC(C)OC(C)C1 (stereo unspecified),366,-5.7% (inactive),-192% (inactive),130%,1.56,-0.566,-0.352,19.4% (inactive),-0.482 (inactive),-8.1e-05 (inactive),0.00502 (inactive),inactive,-1.81% (inactive)
